System: MS2 coat protein
Test: apparent Kd, MS2 coat protein; higher = weaker binding; RNA-MaP array; FMN 200 µM where present
Outline: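 Each design was made on Illumina sequencing-chip clusters by stalled E. coli RNA polymerase and titrated with SNAP-549-labelled MS2 coat protein from 0.7 or 1.5 nM, doubling to 3 µM, in the absence and then the presence of constant ligand. The buffer was 100 mM Tris-HCl pH 7.5, 80 mM KCl, 4 mM MgCl2, BSA, DTT, yeast tRNA and Tween-20. The apparent Kd is the median of filtered per-cluster fits of binding curves, with green signal normalised to red-channel RNA signal and control-cluster median Fmax.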

[1] = designed as: ON switch for flavin mononucleotide, no ligand
[2] = ligand present: flavin mononucleotide, designed as: ON switch for flavin mononucleotide
[3] = designed as: OFF switch for flavin mononucleotide, no ligand
[4] = ligand present: flavin mononucleotide, designed as: OFF switch for flavin mononucleotide

Sequence | apparent Kd [1] [µM] | apparent Kd [2] [µM] | apparent Kd [3] [µM] | apparent Kd [4] [µM]
AUUACAUGAGGAUCACCCAUGUACAGCACGUUUCAAUACAGUGAGGAUAUACGAAAUGUAGGAACGUAGAAGGCACUGGGUGCA | 0.265 | 0.0681 |  | 
ACUUGUAAGCAGAAGGCAGUCAUAGUAUUCGUCAUGUAGACAUGAGGAUCACCCAUGUAUAGUACUGAGGAUAUGCUUCGAUAG |  |  | 0.0193 | 0.0217
GUAGCAUUAUAAGGAUAUUCAUACCGGAAACGGACAUGAGGAUCACCCAUGUGGCGAAAGCCUUGGGAGAAGGUAUUAUGCUAC | 0.537 | 0.0249 |  | 
GCAUCCAAUGUGAGGAUAUACCUCUGGAUACAUAGGUAGAAGGCACAUGAGGAUCACCCAUGUCCUAAGGAUGC |  |  | 0.13 | 0.149
GCGUAAGUCACAGGAUAUCCAACAUGAGGAUCACCCAUGUAAAAGUGCCGCACUAGAAUGCGACUGGAGAAGGGUGAUUCGUCG | 0.0503 | 0.0275 |  | 
GACGGUGAUGUAGGAUAUACGCUGGAAUACAGCGUAGAAGGACAUGAGGAUCACCCAUGUAAAGUGUCUCUAAAUAACACCGUC |  |  | 0.0215 | 0.0473
GGUCGCAAGUAAGGAUAUGCAUAUGAAACAUAUGCAGAAGGUACAUGAGGAUCACCCAUGUUAAUGCAAAGCGAAUAAGCGACC |  |  | 0.0155 | 0.0196
AAUGCCAAUGAAGGAUAUACAAACAUGAGGAUCACCCAUGUGUCUUUCGUGUAAGUGGAAUUCGCGUAGAAGGUCAUUGACAUA |  |  | 0.0383 | 0.0223
GGAACUCAUGUAGGAUAUGCAUGGCGAAGCUACGCAGAAGGACAUGAGGAUCACCCAUGUUCUAGCGUCUGAGUACAGAUGCAA |  |  | 0.126 | 0.178
CCAUGUUAGCAGGAUAUGCAAUAAAUCUUUUAAGCAGAAGGGCUUACAUGAGGAUCACCCAUGUAUAAUUUCAA |  |  | 0.0503 | 0.116
GUAGCAUGCCAAGGAUAUUCAUAUAAUAAGUAAACAUGAGGAUCACCCAUGUAGUGAGAGCCUUGGGAGAAGGUGGGAUGCUAC | 0.0267 | 0.0419 |  | 
AUGAGCAACACAGGAUAUCUACGUGACAGAGCGAGAGAAGGGUGGGCCCAUGACUUACAUGAGGAUCACCCAUGUAGCUCCAAA | 0.0399 | 0.0972 |  | 
GGACAGGACAGAGGAUAUACGUGCUAGAGAUACUAGCAAAAUUUCCUCACAUGAGGAUCACCCAUGUAGAAGGCUGUCCUAUCG |  |  | 0.00739 | 0.123
AGCGCUACGGAAUCAAGGGCAGGCAGAAGGAGCACAUGAGGAUCACCCAUGUGAUCCAGGGAUGGCUAGGAUAUGCGCGCCACG |  |  | 0.0265 | 0.0265
UUAUUAUAUGUAGGAUAUGCAUAUUAUUAUUGUGCAGAAGGACAUGAGGAUCACCCAUGUAUAUUAUUAUUAUAUAUUAUAUAU |  |  | 0.0309 | 0.0497
CUUUUGUGAGGAUAUUCGUAGUAGGGUCAUGGCAUUAUUAUGGAGAAGGCACAUGAGGAUCACCCAUGUACCUU |  |  | 0.0197 | 0.0275
CUAAGUGCCGGAGGAUAUACAUGAGGAUCACCCAUGUCAGUCUGUUUACAUGUAGAAGGCCGGCGAACAAAGAACUUGCCACGA |  |  | 0.0438 | 0.242
GAGGCCCAGGAAGGUAGAAUGAGCAGAAGGCAACGAAGCGUGAUCGACAUGAGGAUCACCCAUGUUGAGGAUAUGCGCCUCCAC |  |  | 0.0631 | 0.178
GGAGUACAUGAGGAUCACCCAUGUUGGAACGAAGUAGGAUAUGUACAAUAUUAAAUAAAAACAGAAGGACUAAUAA | 0.0624 | 0.039 |  | 
GGUAGAAACAUUAACAUGAGGAUCACCCAUGUCAAAAGAAAUGAGGAUAUCGUAUACAAUGUAUAUGAGAAGGCAUGGUCUGCC | 0.00917 | 0.00645 |  | 
AAACACGGACAUGAGGAUCACCCAUGUGGCGAAAGCCUUGGAAGAAGGCCGAUUGCAAAGCAAUCGGAGGAUAUUCAUACCGUG |  | 0.00557 |  | 
CUGUUACAUGAGGAUCACCCAUGUCAGGAUAUUUCUAUAGCGUCCUGCCGACGCAUAGAAAGAAGGGAUGGUGA |  |  | 0.0486 | 0.0838
GUUGUGCGAGGAUAUAUGUGAGGUUUGCCUCAACAGGUAAUACAUGAGGAUCACCCAUGUAGAAGGCGCAUGAG |  |  | 0.102 | 0.589
AAAAAGCGAGGAUAUGCAUAAGGACCCGGGAGGGAAAUCAAACAUGAGGAUCACCCAUGUAGAAGGCGCAAAAA |  |  | 0.0161 | 0.0233

Sequence | apparent Kd [1] [µM] | apparent Kd [2] [µM] | apparent Kd [3] [µM] | apparent Kd [4] [µM]
AUCUAAGAAUUAAUUGUGACAGUGAGAAGGCUAUAGUAUGUGACCGACAUGAGGAUCACCCAUGUAGAGGAUAUCACUUGCUAC |  |  | 0.0718 | 0.335
GAGCGGAUGUCAGGAUAUCGCCGCGUGAAAAGGCGAGAAGGGACAUGAGGAUCACCCAUGUACUCAUAGGGCCAGCUUGGGCUA |  |  | 0.00971 | 0.0291
CGCUCAAGAGAGAAGGAUAGAAUCAGAAGGCGUAACAUGAGGAUCACCCAUGUUUAGUAGUGUAACGAGGAUAUGAAAUGAGCG |  |  | 0.00961 | 0.0108
CGUGUACGAGGAUAUAGAUUGGAUGACAUGAGGAUCACCCAUGUGAUCGAUCUAUUUGGUUUAGAAGGUGUACAUG |  |  | 0.0134 | 0.0142
AGAAACCGAGGAUAUACAUGAGGAUCACCCAUGUCAAGCGGCAUCUACCGAACCUUCUGUAGAAGGCGGAAAAC |  |  | 0.0199 | 0.0229
AGAGAGUGACAGAAGGGCAAGCUCGAAAGCGGAGAACGCGAACGAGCUUGCAGGAUAUGUUGAACAUGAGGAUCACCCAUGUCA | 0.00779 | 0.00641 |  | 
AAUCCACAUGAGGAUCACCCAUGUCAGGAAAUGACAGGAUAUAGCGAAAAAAAAAAAAAGCUAGAAGGGUCUAAUU | 0.175 | 0.0675 |  | 
UAUUUGCAAGGAUAUGAUUUAAGUAACAUGAGGAUCACCCAUGUUUUUCCGUUGUUAUGUUCAGAAGGUGCGUGAU |  |  | 0.0586 | 0.0749
CCUGACGCAUCAGGAUAUGCUUACAUCCAUGUUGCAGAAGGGAUGCGUUCUGAAAACAUGAGGAUCACCCAUGUAAGCGGCCAA | 0.082 | 0.0522 |  | 
GACUUGGCUACAUGAGGAUCACCCAUGUUUGACUGGAUCGAUCAGGAUAUAGUGAUUUGCAACAAUUAGAAGGGAUAUUUACGG | 0.0498 | 0.0516 |  | 
AAAAAAAAGGGUGAGGAUAUCGAAAAAAAAACAUGAGGAUCACCCAUGUGAAAAAAAAAAAAAUGCGAGAAGGCACUAAAAAAAAA | 0.151 | 0.0456 |  | 
AAUAAUCAGUAAGGAUAUACUAGCGAUUAGCUUGUAGAAGGUACAGUCUUAUGUAUAACAUGUUAACAUGAGGAUCACCCAUGU | 0.0629 | 0.0333 |  | 
ACUAUACGAGGAUAUACUGUCGGGCCUCGGACAUACAUACGACAUGAGGAUCACCCAUGUAGAAGGCGUUUACU |  |  | 0.0304 | 0.0684
CAGCGAUAGCUAAAGUAUCUAUCAGAGGAUAUUUAUGAAACAUGAGGAUCACCCAUGUGAAACUGGGAGAAGGCUGAUAGAUAG | 0.0119 | 0.00547 |  | 
AAGUUUGUACGAGGAUAUCAAUUGUUUCUAAAUUCAACAUGAGGAUCACCCAUGUAACAAUGGAGUGAGAAGGCGUGUGGGCAA | 0.214 | 0.203 |  | 
GAAGGCUGGUAGAAGGAUCCUCACAUGAGGAUCACCCAUGUAACAGCGGAUAGGAUAUACCGUCUUUCACGUUGGUCUCCCUAA | 0.37 | 0.0253 |  | 
ACGCCCUGAGGAUAUCUUAUGCCGCACAUGAGGAUCACCCAUGUUCUCCUCCGGGCUCCGAGAGAAGGCAGGCCCA |  |  | 0.00882 | 0.0102
GUAGCUAUUAUUAUACAUGAGGAUCACCCAUGUUACAUGUGUAAGGAUAUUGAAGUUUUUAUAAUCAAGAAGGUACUAUGCUAC | 0.0168 | 0.0092 |  | 
AAAAAACAUGAGGAUCACCCAUGUGAGGAUAUCACUAGUCAGUCCUCAGAGUGAGUACUGAGAAGGCACAUAAA |  |  | 0.0869 | 0.0543
CGCACUGAUAGAGGAUAUGUUUUACAUGAGGAUCACCCAUGUGUACAAGGAUCAAUAUAUUAGUAACAGAAGGCUAUUUGUGCG |  |  | 0.0217 | 0.0191
UUGAUGUGAGGAUAUGUGAUCUGCCUUCUAUAUAGAUGAUUACAGAAGGCACAUGAGGAUCACCCAUGUAGAUC |  |  | 0.0785 | 0.0589
GAUGGACAUGAGGAUCACCCAUGUCAGGAUAUUGUUUGUGGCUAGUUUUGGUUACGGGCGAGAAGGGACUCGUC |  |  | 0.0226 | 0.0207
GUAUUUAGAUAAGGAUAUAAGUCUAGGACAUGAGGAUCACCCAUGUGUGUCUUAGAAGGUAUUUGGGUAAUAUUGUUACAGUAA | 0.16 | 0.114 |  | 
UGGGCCCGAACAGGAUAUGUAACCAGUCCCUCACAUGAGGAUCACCCAUGUCCAAGGGCUCGAAGGCAGAAGGGUUAAGGCUGU | 0.74 | 0.138 |  | 
